Source: ChEMBL document CHEMBL4257484, “Membrane-active antimicrobial poly(amino-modified alkyl) β-cyclodextrins synthesized via click reactions” (Medchemcomm, 2018)
Values after ≈ are worked out from the molar mass of the structure shown.

Experiments:
Streptococcus agalactiae = test: Antibacterial activity against drug-resistant Streptococcus agalactiae B1 after 18 to 20 hrs by agar dilution method; type: functional
How it was run: (§1)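 Agar dilution per CLSI. Overnight broth cultures were diluted 100-fold, and one loopful (about 10^5 to 10^4 CFU) was spotted onto agar plates containing the CD. Growth was scored after 18–20 h at 37 °C. MIC values are in µM.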

[1] = Hemolytic activity in rabbit RBC at 2 uM after 20 mins relative to control; type: ADME, cell-based, Oryctolagus cuniculus, Erythrocyte; conditions: rabbit red blood cells (erythrocytes), read-out: Activity
How it was run: (§2)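 Rabbit erythrocytes suspended in 150 mM NaCl/10 mM Hepes-NaOH, pH 7.4, at 0.5% hematocrit (final) and incubated with compound at 37 °C. The table footnote gives 20 min; the methods section gives 30 min. Hemolysis was read as absorbance at 540 nm, with 50 µM lysolecithin defining 100% hemolysis.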

Pseudomonas aeruginosa = test: Antibacterial activity against drug-sensitive Pseudomonas aeruginosa PAO1 after 20 hrs by liquid microdilution method; type: functional; conditions: PAO1, 20 h
How it was run: (§3)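 Two-fold serial dilutions of compound in Mueller–Hinton broth, inoculated with 1 × 10^4 cells and cultured at 37 °C for 20 h in microtiter wells.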

[2] = Hemolytic activity in rabbit RBC at 10 uM after 20 mins relative to control; type: ADME, cell-based, Oryctolagus cuniculus, Erythrocyte; conditions: rabbit red blood cells (erythrocytes), read-out: Activity; how it was run: as §2
Escherichia coli = test: Antibacterial activity against drug-sensitive Escherichia coli K-12 W3110 after 20 hrs by liquid microdilution method; type: functional; conditions: K-12 substr. W3110, 20 h; how it was run: as §3
Salmonella typhimurium = test: Antibacterial activity against drug-sensitive Salmonella typhimurium LT2 after 20 hrs by liquid microdilution method; type: functional, Salmonella enterica subsp. enterica serovar Typhimurium; conditions: Salmonella enterica, LT2, 20 h; how it was run: as §3
[3] = Hemolytic activity in rabbit RBC at 20 uM after 20 mins relative to control; type: ADME, cell-based, Oryctolagus cuniculus, Erythrocyte; conditions: rabbit red blood cells (erythrocytes), read-out: Activity; how it was run: as §2
[4] = Hemolytic activity in rabbit RBC at 5 uM after 20 mins relative to control; type: ADME, cell-based, Oryctolagus cuniculus, Erythrocyte; conditions: rabbit red blood cells (erythrocytes), read-out: Activity; how it was run: as §2
[5] = Hemolytic activity in rabbit RBC at 1 uM after 20 mins relative to control; type: ADME, cell-based, Oryctolagus cuniculus, Erythrocyte; conditions: rabbit red blood cells (erythrocytes), read-out: Activity; how it was run: as §2
[6] = Lipophilicity, log P of the compound; type: physicochemical; conditions: octanol/water
[7] = Hemolytic activity in rabbit RBC at 50 uM after 20 mins relative to control; type: ADME, cell-based, Oryctolagus cuniculus, Erythrocyte; conditions: rabbit red blood cells (erythrocytes), read-out: Activity; how it was run: as §2
Enterococcus faecalis [8] = test: Antibacterial activity against drug-resistant Enterococcus faecalis MS29030 after 18 to 20 hrs by agar dilution method; type: functional; how it was run: as §1
Staphylococcus aureus [9] = test: Antibacterial activity against methicillin-resistant Staphylococcus aureus MS29202 after 18 to 20 hrs by agar dilution method; type: functional; how it was run: as §1
Bacillus subtilis = test: Antibacterial activity against drug-sensitive Bacillus subtilis 168 after 20 hrs by liquid microdilution method; type: functional; conditions: subsp. subtilis str. 168, 20 h; how it was run: as §3
Staphylococcus aureus [10] = test: Antibacterial activity against methicillin-sensitive Staphylococcus aureus FDA 209P after 20 hrs by liquid microdilution method; type: functional; how it was run: as §3
Enterococcus faecalis [11] = test: Antibacterial activity against vancomycin-resistant Enterococcus faecalis MS29016 after 18 to 20 hrs by agar dilution method; type: functional; how it was run: as §1
Enterococcus faecium = test: Antibacterial activity against drug-resistant Enterococcus faecium MS29120 after 18 to 20 hrs by agar dilution method; type: functional; how it was run: as §1
Staphylococcus aureus [12] = test: Induction of membrane disruption in methicillin-sensitive Staphylococcus aureus FDA 209P assessed as increase in K+ efflux after 30 mins; type: functional; conditions: 0.5 h, read-out: ED50 (the source's name)
How it was run: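 S. aureus washed twice and suspended at 2 × 10^9 cells per cm3 in 100 mM choline chloride/50 mM Mops-Tris, pH 7.2, then exposed to compound at 37 °C for 30 min. Released K+ was measured in the centrifuged supernatant with a K+-selective electrode. Melittin (10 µM) defined 100% efflux, and ED50 is the concentration giving 50% efflux.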

Staphylococcus aureus [13] = test: Antibacterial activity against Staphylococcus aureus FDA 209P assessed as decrease in cell viability after 30 mins by colony counting method; type: functional; conditions: 0.5 h
How it was run: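 S. aureus washed twice and suspended at 2 × 10^9 cells per cm3 in 100 mM choline chloride/50 mM Mops-Tris, pH 7.2. Exposed to CD at 37 °C for 30 min. An aliquot was diluted in physiological saline, plated on polypeptone/yeast extract/NaCl agar and incubated overnight at 37 °C. Viability was taken from colony counts; LC50 is the concentration giving 50% viability.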

Row | SMILES | MIC (Streptococcus agalactiae) [µM] | hemolysis at 20 min, 2 µM [1] [%] | MIC (Pseudomonas aeruginosa) [µM] | hemolysis at 20 min, 10 µM [2] [%] | MIC (Escherichia coli) [µM] | MIC (Salmonella typhimurium) [µM] | hemolysis at 20 min, 20 µM [3] [%] | hemolysis at 20 min, 5 µM [4] [%] | hemolysis at 20 min, 1 µM [5] [%] | logP [6] | hemolysis at 20 min, 50 µM [7] [%] | MIC (Enterococcus faecalis [8]) [µM] | MIC (Staphylococcus aureus [9]) [µM] | MIC (Bacillus subtilis) [µM] | MIC (Staphylococcus aureus [10]) [µM] | MIC (Enterococcus faecalis [11]) [µM] | MIC (Enterococcus faecium) [µM] | EC50 (Staphylococcus aureus [12]) [µM] | LC50 (Staphylococcus aureus [13]) [µM]
1 | O[C@@H]1[C@@H](O)[C@H]2O[C@H]3[C@H](O)[C@@H](O)[C@@H](O[C@H]4[C@H](O)[C@@H](O)[C@@H](O[C@H]5[C@H](O)[C@@H](O)[C@@H](O[C@H]6[C@H](O)[C@@H](O)[C@@H](O[C@H]7[C@H](O)[C@@H](O)[C@@H](O[C@H]8[C@H](O)[C@@H](O)[C@@H](O[C@@H]1[C@@H](Cn1cc(CNCC9CCC9)nn1)O2)O[C@@H]8Cn1cc(CNCC2CCC2)nn1)O[C@@H]7Cn1cc(CNCC2CCC2)nn1)O[C@@H]6Cn1cc(CNCC2CCC2)nn1)O[C@@H]5Cn1cc(CNCC2CCC2)nn1)O[C@@H]4Cn1cc(CNCC2CCC2)nn1)O[C@@H]3Cn1cc(CNCC2CCC2)nn1 | > 43 | 0 | > 43 | 0 | > 43 | > 43 | 0 | 0 | 0 | -1 | 0 | > 43 | > 43 | 3 (≈ 6.52 µg/mL) | 5 to 11 (≈ 10.9 to 23.9 µg/mL) | > 43 | > 43 |  | 
2 | CC(C)CCNCc1cn(C[C@H]2O[C@@H]3O[C@H]4[C@H](O)[C@@H](O)[C@@H](O[C@H]5[C@H](O)[C@@H](O)[C@@H](O[C@H]6[C@H](O)[C@@H](O)[C@@H](O[C@H]7[C@H](O)[C@@H](O)[C@@H](O[C@H]8[C@H](O)[C@@H](O)[C@@H](O[C@H]9[C@H](O)[C@@H](O)[C@@H](O[C@H]2[C@H](O)[C@H]3O)O[C@@H]9Cn2cc(CNCCC(C)C)nn2)O[C@@H]8Cn2cc(CNCCC(C)C)nn2)O[C@@H]7Cn2cc(CNCCC(C)C)nn2)O[C@@H]6Cn2cc(CNCCC(C)C)nn2)O[C@@H]5Cn2cc(CNCCC(C)C)nn2)O[C@@H]4Cn2cc(CNCCC(C)C)nn2)nn1 | 11 (≈ 24.1 µg/mL) | 0 | > 43 | 0 | > 43 | > 43 | 0 | 0 | 0 | -0.57 | 0 | > 43 | 21 (≈ 45.9 µg/mL) | 1 (≈ 2.19 µg/mL) | 3 to 5 (≈ 6.56 to 10.9 µg/mL) | > 43 | 21 (≈ 45.9 µg/mL) |  | 
3 | CCCCCCC(N)c1cn(C[C@H]2O[C@@H]3O[C@H]4[C@H](O)[C@@H](O)[C@@H](O[C@H]5[C@H](O)[C@@H](O)[C@@H](O[C@H]6[C@H](O)[C@@H](O)[C@@H](O[C@H]7[C@H](O)[C@@H](O)[C@@H](O[C@H]8[C@H](O)[C@@H](O)[C@@H](O[C@H]9[C@H](O)[C@@H](O)[C@@H](O[C@H]2[C@H](O)[C@H]3O)O[C@@H]9Cn2cc(C(N)CCCCCC)nn2)O[C@@H]8Cn2cc(C(N)CCCCCC)nn2)O[C@@H]7Cn2cc(C(N)CCCCCC)nn2)O[C@@H]6Cn2cc(C(N)CCCCCC)nn2)O[C@@H]5Cn2cc(C(N)CCCCCC)nn2)O[C@@H]4Cn2cc(C(N)CCCCCC)nn2)nn1 (stereo partly drawn) | 10 (≈ 22.8 µg/mL) | 37 | 21 (≈ 48 µg/mL) | 109 | 10 (≈ 22.8 µg/mL) | 10 (≈ 22.8 µg/mL) | 113 | 101 | 10 | -0.18 | 118 | 42 (≈ 96 µg/mL) | 10 (≈ 22.8 µg/mL) | 5 (≈ 11.4 µg/mL) | 3 to 10 (≈ 6.85 to 22.8 µg/mL) | 21 (≈ 48 µg/mL) | 21 (≈ 48 µg/mL) |  | 
4 | OC[C@H]1O[C@@H]2O[C@H]3[C@H](O)[C@@H](O)[C@@H](O[C@H]4[C@H](O)[C@@H](O)[C@@H](O[C@H]5[C@H](O)[C@@H](O)[C@@H](O[C@H]6[C@H](O)[C@@H](O)[C@@H](O[C@H]7[C@H](O)[C@@H](O)[C@@H](O[C@H]8[C@H](O)[C@@H](O)[C@@H](O[C@H]1[C@H](O)[C@H]2O)O[C@@H]8CO)O[C@@H]7CO)O[C@@H]6CO)O[C@@H]5CO)O[C@@H]4CO)O[C@@H]3CO [BETADEX] |  |  |  |  |  |  |  |  |  |  |  |  |  |  |  |  |  | > 50 | > 50
